Assay results from ChEMBL document CHEMBL3272254, “Inhibition of squalene synthetase by farnesyl pyrophosphate analogues” (J Med Chem, 1977).
Active and inactive are the calls of the source. The calls are words filed in the database; no cut-off is given here.

What was measured:
[1] = biological target: T1, Squalene synthase ERG9 (Saccharomyces cerevisiae (strain ATCC 204508 / S288c) (Baker's yeast)) (UniProt P29704); experiment: Inhibition of Baker's yeast squalene synthetase assessed as incorporation of [1-3H]farnesyl pyrophosphate into squalene at 2 to 6 uM after 2 mins by liquid scintillation spectrometer analysis
T1 sequence (whole entry): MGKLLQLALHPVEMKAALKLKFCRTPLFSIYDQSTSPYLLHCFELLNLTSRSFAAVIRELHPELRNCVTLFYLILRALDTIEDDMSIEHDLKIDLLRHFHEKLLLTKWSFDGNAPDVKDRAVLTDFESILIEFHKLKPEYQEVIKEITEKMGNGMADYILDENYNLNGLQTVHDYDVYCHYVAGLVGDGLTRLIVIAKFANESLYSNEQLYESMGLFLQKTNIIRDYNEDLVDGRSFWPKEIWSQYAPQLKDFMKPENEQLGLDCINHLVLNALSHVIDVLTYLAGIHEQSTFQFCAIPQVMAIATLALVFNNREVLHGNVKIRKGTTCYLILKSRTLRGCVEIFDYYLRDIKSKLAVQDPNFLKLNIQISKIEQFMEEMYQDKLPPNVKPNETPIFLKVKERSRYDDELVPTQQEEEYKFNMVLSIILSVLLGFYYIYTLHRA
How it was run: (§1)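 Enzyme: yeast […] from sonicated baker's yeast, high-speed supernatant precipitated at 30–55% ammonium sulfate, dialyzed in 100 mM K phosphate pH 7.0 with 20 mM 2-mercaptoethanol. Assay in 1 ml at 37 °C, started with enzyme (1.34 mg/ml protein): [1-3H]FPP 1–10 µM, 10 mM MgCl2, 1.6 mM NADPH, 50 mM K phosphate pH 7.5. Squalene recovered by minicolumn and scintillation counted. Each point done in at least two independent experiments.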

[2] = biological target: T1, Squalene synthase ERG9 (Saccharomyces cerevisiae (strain ATCC 204508 / S288c) (Baker's yeast)); experiment: Inhibition of Baker's yeast squalene synthetase using [1-3H]farnesyl pyrophosphate as substrate at 4 uM preincubated for up to 5 hrs before substrate addition by liquid scintillation spectrometer analysis
[3] = biological target: T1, Squalene synthase ERG9 (Saccharomyces cerevisiae (strain ATCC 204508 / S288c) (Baker's yeast)); experiment: Mixed type inhibition of Baker's yeast squalene synthetase using [1-3H]farnesyl pyrophosphate as substrate by Lineweaver-Burk graphic analysis; how it was run: as §1
[4] = biological target: T1, Squalene synthase ERG9 (Saccharomyces cerevisiae (strain ATCC 204508 / S288c) (Baker's yeast)); experiment: Inhibition of Baker's yeast squalene synthetase assessed as incorporation of [1-3H]farnesyl pyrophosphate into squalene up to 20 uM after 2 mins by liquid scintillation spectrometer analysis; how it was run: as §1
[5] = biological target: T1, Squalene synthase ERG9 (Saccharomyces cerevisiae (strain ATCC 204508 / S288c) (Baker's yeast)); experiment: Competitive inhibition of Baker's yeast squalene synthetase using [1-3H]farnesyl pyrophosphate as substrate by Lineweaver-Burk graphic analysis; how it was run: as §1

Compound: CC(C)=CCC/C(C)=C/CC/C(C)=C/COP(=O)(O)OP(=O)(O)O
- inhibition [1]: Active

Compound: CC(C)=CCC/C(C)=C/CCC#CCOP(=O)(O)OP(=O)(O)O
- inhibition [2]: Active
- inhibition [3]: Active
- inhibition [4]: inactive

Compound: CC(C)CCCC(C)CCCC(C)CCOP(=O)(O)OP(=O)(O)O (stereo not given)
- inhibition [4]: inactive
- inhibition [5]: Active

Compound: C/C(=C\COP(=O)(O)OP(=O)(O)O)CCCC(C)CCCC(C)CCCC(C)C (mixture of isomers)
- inhibition [4]: inactive
- inhibition [5]: Active

Compound: CC(C)=CCC/C(C)=C/COP(=O)(O)OP(=O)(O)O
- inhibition [1]: Active
- inhibition [4]: inactive
- inhibition [5]: Active

Compound: CC(C)=CCC/C(C)=C/CC/C(C)=C(\C)COP(=O)(O)OP(=O)(O)O
- inhibition [1]: Active
- inhibition [4]: inactive

Compound: CC(C)=CCC/C(C)=C/CC/C=C/COP(=O)(O)OP(=O)(O)O
- inhibition [2]: Active
- inhibition [3]: Active
- inhibition [4]: inactive

Compound: CC(C)=CCC/C(C)=C/CC/C=C(/I)COP(=O)(O)OP(=O)(O)O
- inhibition [2]: Active
- inhibition [4]: inactive
- inhibition [5]: Active

Compound: C/C(=C\COP(=O)(O)OP(=O)(O)O)CCCC(C)CCCC(C)C (stereo not given)
- inhibition [4]: inactive
- inhibition [5]: Active

Compound: CSC(C/C=C(\C)CCC=C(C)C)/C(C)=C/COP(=O)(O)OP(=O)(O)O (stereo not given)
- inhibition [2]: Active
- inhibition [4]: inactive
- inhibition [5]: Active

Compound: CC/C(=C\COP(=O)(O)OP(=O)(O)O)CC/C=C(\C)CCC=C(C)C
- inhibition [1]: Active
- inhibition [4]: inactive
- inhibition [5]: Active

Compound: CC(C)=CCC/C(C)=C/CC/C(I)=C\COP(=O)(O)OP(=O)(O)O
- inhibition [2]: Active
- inhibition [4]: inactive
- inhibition [5]: Active
